Results on 1 compound are retold here after ChEMBL document CHEMBL1148736, “N-Acylthiadiazolines, a new class of liver X receptor agonists with selectivity for LXRbeta” (J Med Chem, 2007).

The source made the active and inactive calls. No cut-off for these calls is given here.

The subject of data set [1] is THP-1. Description: Increase in ABCA1 gene expression in THP1 cells at 10 uM relative to GW-3965. The class given is functional, Homo sapiens. The gist of the method:
(§1)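 THP-1 cells differentiated with 40 ng/mL PMA for 1 day, then switched to RPMI with 2% lipoprotein-deficient FBS. Compound added 6 h later at 1 or 10 µM in DMSO, incubated 24 h. ABCA1 mRNA by one-step TaqMan qRT-PCR, triplicate, multiplexed with 36B4; fold induction vs DMSO, expressed relative to reference dual agonist.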

Data set [2] has as its target T1, Oxysterols receptor LXR-alpha (Homo sapiens, UniProt Q13133).
T1 sequence (Q13133 whole entry): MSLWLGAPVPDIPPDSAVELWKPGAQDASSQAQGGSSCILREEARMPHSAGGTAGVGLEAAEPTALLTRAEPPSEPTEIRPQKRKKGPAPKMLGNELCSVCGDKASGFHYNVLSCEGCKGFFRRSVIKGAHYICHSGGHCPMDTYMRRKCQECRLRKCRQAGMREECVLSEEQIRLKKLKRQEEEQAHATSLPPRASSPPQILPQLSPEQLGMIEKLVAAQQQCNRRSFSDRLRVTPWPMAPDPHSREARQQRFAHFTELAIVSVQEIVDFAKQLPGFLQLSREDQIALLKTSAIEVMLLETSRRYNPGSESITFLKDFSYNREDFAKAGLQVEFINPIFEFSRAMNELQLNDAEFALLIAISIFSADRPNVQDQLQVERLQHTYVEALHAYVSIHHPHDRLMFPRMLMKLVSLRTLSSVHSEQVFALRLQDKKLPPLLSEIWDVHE
Description: Activity at human LXRalpha by Gal4 transactivation assay. The gist of the method:
(§2)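 GAL4 DBD fused to hLXRα or hLXRβ LBD in pcDNA3, co-transfected into HepG2 with luciferase reporter. Cells in DMEM with 10% lipoprotein-deficient FBS, 7.5 µM lovastatin, 100 µM mevalonic acid. Ligand added 24 h post-transfection as 11-point curves from 10 µM; luciferase read after 16 h. Run in quadruplicate. %E = max fold induction vs max fold induction of reference dual agonist in same experiment.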

The target of data set [3] is T2, Glucocorticoid receptor (Homo sapiens) (UniProt P04150).
T2 sequence (whole entry): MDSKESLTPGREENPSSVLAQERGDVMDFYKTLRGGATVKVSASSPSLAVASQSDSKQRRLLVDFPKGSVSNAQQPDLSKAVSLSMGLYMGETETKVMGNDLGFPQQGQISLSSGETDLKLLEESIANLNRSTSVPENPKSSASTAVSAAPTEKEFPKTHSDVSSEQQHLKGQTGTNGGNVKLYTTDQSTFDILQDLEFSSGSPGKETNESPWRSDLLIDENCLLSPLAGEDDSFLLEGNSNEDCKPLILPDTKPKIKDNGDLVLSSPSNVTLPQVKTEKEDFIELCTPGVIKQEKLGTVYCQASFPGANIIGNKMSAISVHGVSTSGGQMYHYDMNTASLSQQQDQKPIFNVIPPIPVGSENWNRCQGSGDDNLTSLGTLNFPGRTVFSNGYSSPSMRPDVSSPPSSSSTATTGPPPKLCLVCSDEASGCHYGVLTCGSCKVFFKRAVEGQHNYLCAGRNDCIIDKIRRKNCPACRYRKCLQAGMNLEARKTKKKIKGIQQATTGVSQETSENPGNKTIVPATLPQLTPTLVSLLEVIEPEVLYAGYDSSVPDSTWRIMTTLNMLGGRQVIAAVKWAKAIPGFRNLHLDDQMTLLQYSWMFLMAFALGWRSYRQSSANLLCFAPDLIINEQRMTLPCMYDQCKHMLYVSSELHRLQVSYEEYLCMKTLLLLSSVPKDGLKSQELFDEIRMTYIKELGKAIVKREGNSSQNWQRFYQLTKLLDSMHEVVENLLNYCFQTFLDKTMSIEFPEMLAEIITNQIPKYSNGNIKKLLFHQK
Description: Activity at GR by cell based assay. The class given is functional.

Data set [4] has as its target Retinoid X receptor (Homo sapiens) (UniProt P28702+P48443+P19793). Description: Activity at RXR by cell based assay.
Data set [5] is described as follows: AUC in C57BL/6 mouse at 20 mg/kg, po. It counts as ADME, organism-based. Also noted: dose 20 mg/kg, route oral. The settings on record: plasma. Summed up:
(§3)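 Mouse PK study, IV and PO; compound formulated at 2.5 mg/mL in PEG300/Tween 80 (4:1). IV dose 5 mpk (AUC, Cmax, clearance, Vss); oral dose 20 mpk (AUC, Cmax, bioavailability, t1/2).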

A short description of data set [6]: Cmax in C57BL/6 mouse at 5 mg/kg, iv. It counts as ADME, organism-based. Set-up: dose 5 mg/kg, route intravenous. As to conditions: in vivo. The gist of the method:
as §3

The target in data set [7] is T3, Oxysterols receptor LXR-alpha (Homo sapiens) (UniProt Q13133).
T3 sequence (whole entry): T1 sequence (Q13133 whole entry)
Description: Activity at human LXRalpha by Gal4 transactivation assay relative to GW-3965. Summed up:
as §2

Data set [8] concerns THP-1. Description: Increase in ABCA1 gene expression in THP1 cells at 1 uM relative to GW-3965. The class given is functional, Homo sapiens. The gist of the method:
as §1

Data set [9] addresses T3, Oxysterols receptor LXR-alpha (Homo sapiens). Description: Agonist activity at GAL-linked human LXRalpha expressed in THP1 cells assessed as stimulation of co-activator recruitment by FRET assay relative to GW-3965. The class given is functional. The gist of the method:
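Cell-free TR-FRET coactivator recruitment: 20 nM His-tagged hLXRα or hLXRβ, 300 nM biotinylated SRC-1 peptide, Eu-anti-His antibody, APC-streptavidin. 12-point curves from 20 µM; 1 h at 37 °C. Duplicate. %E = maximal coactivator recruitment relative to reference dual agonist in same experiment.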

The target of data set [10] is T4, Oxysterols receptor LXR-beta (Homo sapiens, UniProt P55055).
T4 sequence (P55055 whole entry): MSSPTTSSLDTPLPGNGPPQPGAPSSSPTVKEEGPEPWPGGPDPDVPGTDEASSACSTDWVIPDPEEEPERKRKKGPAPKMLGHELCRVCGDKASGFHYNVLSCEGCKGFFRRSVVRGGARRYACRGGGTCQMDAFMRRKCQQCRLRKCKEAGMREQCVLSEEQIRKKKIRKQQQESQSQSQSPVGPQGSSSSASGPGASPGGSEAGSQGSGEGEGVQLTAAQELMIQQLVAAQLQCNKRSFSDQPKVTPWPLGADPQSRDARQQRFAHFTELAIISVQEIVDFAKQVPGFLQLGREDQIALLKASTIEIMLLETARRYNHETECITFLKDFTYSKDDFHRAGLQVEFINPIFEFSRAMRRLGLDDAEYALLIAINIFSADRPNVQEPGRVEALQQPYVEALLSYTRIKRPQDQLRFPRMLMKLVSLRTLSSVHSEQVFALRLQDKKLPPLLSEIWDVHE
Description: Activity at human LXRbeta by Gal4 transactivation assay. The gist of the method:
as §2

Sequence of Retinoid X receptor (Homo sapiens) (P19793 whole entry, looked up): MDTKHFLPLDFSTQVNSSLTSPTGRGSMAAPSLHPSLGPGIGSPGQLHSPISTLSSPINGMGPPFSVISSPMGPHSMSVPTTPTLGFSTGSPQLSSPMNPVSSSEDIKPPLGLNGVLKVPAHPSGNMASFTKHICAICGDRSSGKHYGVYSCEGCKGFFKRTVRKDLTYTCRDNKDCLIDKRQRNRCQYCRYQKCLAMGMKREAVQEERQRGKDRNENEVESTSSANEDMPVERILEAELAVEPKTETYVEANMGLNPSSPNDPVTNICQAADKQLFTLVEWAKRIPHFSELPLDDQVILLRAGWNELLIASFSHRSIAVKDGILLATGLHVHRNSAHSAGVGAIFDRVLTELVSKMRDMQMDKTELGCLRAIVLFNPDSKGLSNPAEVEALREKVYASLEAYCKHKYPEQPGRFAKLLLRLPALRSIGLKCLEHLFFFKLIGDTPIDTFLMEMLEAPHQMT
Sequence of Retinoid X receptor (Homo sapiens) (P28702 whole entry, looked up): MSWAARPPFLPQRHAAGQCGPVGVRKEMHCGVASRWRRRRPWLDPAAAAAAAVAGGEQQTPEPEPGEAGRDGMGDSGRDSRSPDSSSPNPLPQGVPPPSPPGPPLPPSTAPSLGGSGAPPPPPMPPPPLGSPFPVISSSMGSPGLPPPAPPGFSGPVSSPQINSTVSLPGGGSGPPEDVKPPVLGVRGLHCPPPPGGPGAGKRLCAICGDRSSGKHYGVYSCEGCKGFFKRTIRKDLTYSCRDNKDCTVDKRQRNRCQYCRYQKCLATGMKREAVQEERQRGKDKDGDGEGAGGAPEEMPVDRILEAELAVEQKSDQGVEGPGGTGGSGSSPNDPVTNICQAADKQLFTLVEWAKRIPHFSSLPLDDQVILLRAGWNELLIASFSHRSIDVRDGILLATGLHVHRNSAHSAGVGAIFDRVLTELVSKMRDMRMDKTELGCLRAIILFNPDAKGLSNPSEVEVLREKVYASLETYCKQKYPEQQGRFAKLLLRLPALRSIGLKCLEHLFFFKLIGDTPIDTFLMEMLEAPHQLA
Sequence of Retinoid X receptor (Homo sapiens) (P48443 whole entry, looked up): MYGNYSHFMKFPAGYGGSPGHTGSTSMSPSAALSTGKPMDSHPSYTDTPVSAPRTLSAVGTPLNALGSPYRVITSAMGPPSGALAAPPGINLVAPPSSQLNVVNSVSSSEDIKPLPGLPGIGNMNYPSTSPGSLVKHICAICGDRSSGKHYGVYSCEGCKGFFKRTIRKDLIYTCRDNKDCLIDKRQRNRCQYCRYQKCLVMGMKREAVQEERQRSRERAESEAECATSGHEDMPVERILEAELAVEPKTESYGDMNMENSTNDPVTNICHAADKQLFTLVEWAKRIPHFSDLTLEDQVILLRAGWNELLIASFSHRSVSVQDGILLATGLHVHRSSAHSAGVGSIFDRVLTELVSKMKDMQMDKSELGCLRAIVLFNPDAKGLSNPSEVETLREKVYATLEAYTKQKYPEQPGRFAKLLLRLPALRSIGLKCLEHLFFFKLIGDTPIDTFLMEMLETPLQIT

Take `COc1cccc(C2SC(c3ccc(Cl)cc3)=NN2C(=O)c2c(F)cc(F)cc2F)c1OC` (racemic): the Activity in the data set on THP-1 [1] is 59%; in the data set with THP-1 [8], 34%. Moreover, the EC50 in data set [2] came out at 608 nM; in data set [10], 98 nM. The outcome in data set [3] and in [4] was inactive. In [5], the exposure (AUC) was 7920 ng·h/mL. The Cmax in data set [6] turned out to be 20.4 µM. Moreover, the results for the Efficacy in data set [7] and in data set [9] were 19% and 42%, respectively.

As a reminder, the EC50 is the midpoint of the concentration-response curve. Read a high EC50 as weaker potency. Broadly, the AUC is the area under the concentration-time curve, a measure of exposure. Higher therefore signals high exposure. The Cmax is the peak of the concentration-time curve.
